ChEMBL document CHEMBL5620402, “Development of submicromolar 17β-HSD10 inhibitors and their in vitro and in vivo evaluation” (Eur J Med Chem, 2023)
Calls of active or inactive are those of the source. The calls are words filed in the database; no cut-off is given here.

Assays:
[1] = Tmax in male albino Wistar rat brain at 0.013 mg/kg, iv measured upto 1440 mins by HPLC-MS analysis; format: ADME, organism-based
Summary of the method: (§1)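 Single tail-vein injection into male wild-type rats, 0.1 mL per 100 g body weight. Solutions were 20 or 25 μM in saline with 3% DMSO, giving 0.013 or 0.018 mg/kg. Rats were exsanguinated at 5–1440 min (9 time-points, 3 per point). Plasma and brain levels were measured by HPLC-MS. Parameters came from non-compartmental analysis; values are mean ± SE of three.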

[2] = Permeability coefficient in male albino Wistar rat assessed as ratio of brain AUC to plasma AUC at 60 mg/kg, po measured upto 1440 mins by HPLC-MS analysis; format: ADME, organism-based
Summary of the method: (§2)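 Oral gavage via blunt needle into the stomach of male wild-type rats. Dose was 60 mg/kg from a 16 mM solution in 10% NMP, 25% Kolliphor EL and 65% saline. Rats were sacrificed at 15 time-points from 5 to 1440 min, 3 per point. Plasma and brain were analysed by HPLC-MS with non-compartmental analysis; values are mean ± SE of three.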

[3] = AUC (0 to 1440 mins) in male albino Wistar rat plasma at 0.013 mg/kg, iv measured upto 1440 mins by HPLC-MS analysis; format: ADME, organism-based; details: in vivo, 24 h; summary of the method: as §1
[4] = AUC (0 to 1440 mins) in male albino Wistar rat brain at 60 mg/kg, po measured upto 1440 mins by HPLC-MS analysis; format: ADME, organism-based; details: in vivo, 24 h; summary of the method: as §2
[5] = MRT in male albino Wistar rat plasma at 0.013 mg/kg, iv measured upto 1440 mins by HPLC-MS analysis; format: ADME, organism-based; summary of the method: as §1
[6] = Apparent volume of distribution in male albino Wistar rat plasma at 0.013 mg/kg, iv measured upto 1440 mins by HPLC-MS analysis; format: ADME, organism-based; details: read-out: Vz; summary of the method: as §1
[7] = Cmax in male albino Wistar rat plasma at 0.013 mg/kg, iv measured upto 1440 mins by HPLC-MS analysis; format: ADME, organism-based; summary of the method: as §1
[8] = Tmax in male albino Wistar rat plasma at 0.013 mg/kg, iv measured upto 1440 mins by HPLC-MS analysis; format: ADME, organism-based; summary of the method: as §1
[9] = Cmax in male albino Wistar rat brain at 0.013 mg/kg, iv measured upto 1440 mins by HPLC-MS analysis; format: ADME, organism-based; summary of the method: as §1
[10] = AUC (0 to 1440 mins) in male albino Wistar rat plasma at 60 mg/kg, po measured upto 1440 mins by HPLC-MS analysis; format: ADME, organism-based; details: in vivo, 24 h; summary of the method: as §2
[11] = tested on: SH-SY5Y; experiment: Reduction in glutathione level in human SH-SY5Y cells at 100 uM measured after 24 hrs by monochlorobimane assay; format: functional, cell-based
Summary of the method: (§3)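 SH-SY5Y cells (passages 14–18) in DMEM/F12 with 15% FBS were exposed to compound (0.1–100 μM) for 4 or 24 h. Monochlorobimane was then added to a final 40 μmol/L, and fluorescence (394/490 nm) was followed for 10 min. GSH is the slope as % of control, mean ± SD, triplicate of ≥3 experiments.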

[12] = tested on: SH-SY5Y; experiment: Reduction in dehydrogenase activity in human SH-SY5Y cells at 100 uM measured after 4 to 24 hrs by […] assay; format: functional, cell-based; details: time 4-24 hrs
Summary of the method: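 SH-SY5Y cells (passages 14–18) in DMEM/F12 with 15% FBS were exposed to compound (0.1–100 μM) for 4 and 24 h. WST-1 reagent was added and the absorbance change at 440 nm was read over 0–1 h. Results are % of control cells, mean ± SD, triplicate of ≥3 experiments.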

[13] = tested on: SH-SY5Y; experiment: Reduction in glutathione level in human SH-SY5Y cells at 100 uM measured after 4 hrs by monochlorobimane assay; format: functional, cell-based; summary of the method: as §3
[14] = Half life in male albino Wistar rat plasma at 0.013 mg/kg, iv measured upto 1440 mins by HPLC-MS analysis; format: ADME, organism-based; summary of the method: as §1
[15] = AUC (0 to 1440 mins) in male albino Wistar rat brain at 0.013 mg/kg, iv measured upto 1440 mins by HPLC-MS analysis; format: ADME, organism-based; details: in vivo, 24 h; summary of the method: as §1
[16] = Permeability coefficient in male albino Wistar rat assessed as ratio of brain AUC to plasma AUC at 0.013 mg/kg, iv measured upto 1440 mins by HPLC-MS analysis; format: ADME, organism-based; summary of the method: as §1
[17] = Cmax in male albino Wistar rat brain at 60 mg/kg, po measured upto 1440 mins by HPLC-MS analysis; format: ADME, organism-based; summary of the method: as §2
[18] = Apparent volume of distribution in male albino Wistar rat plasma at 0.018 mg/kg, iv measured upto 1440 mins by HPLC-MS analysis; format: ADME, organism-based; details: read-out: Vz; summary of the method: as §1
[19] = Half life in male albino Wistar rat plasma at 0.018 mg/kg, iv measured upto 1440 mins by HPLC-MS analysis; format: ADME, organism-based; summary of the method: as §1
[20] = Cmax in male albino Wistar rat plasma at 0.018 mg/kg, iv measured upto 1440 mins by HPLC-MS analysis; format: ADME, organism-based; summary of the method: as §1
[21] = MRT in male albino Wistar rat plasma at 0.018 mg/kg, iv measured upto 1440 mins by HPLC-MS analysis; format: ADME, organism-based; summary of the method: as §1
[22] = Tmax in male albino Wistar rat plasma at 0.018 mg/kg, iv measured upto 1440 mins by HPLC-MS analysis; format: ADME, organism-based
Summary of the method: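 Single tail-vein injection in male wild-type rats of a 25 μM dosing solution in saline with 3% DMSO, given at 0.1 mL per 100 g body weight. Three animals were killed at each of 5, 15, 30, 60, 90, 180, 240, 360 and 1440 min and exsanguinated. Plasma levels were measured by HPLC-MS. Parameters came from non-compartmental analysis, reported as mean ± SE of three.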

[23] = Tmax in male albino Wistar rat brain at 0.018 mg/kg, iv measured upto 1440 mins by HPLC-MS analysis; format: ADME, organism-based; summary of the method: as §1
[24] = AUC (0 to 1440 mins) in male albino Wistar rat brain at 0.018 mg/kg, iv measured upto 1440 mins by HPLC-MS analysis; format: ADME, organism-based; details: in vivo, 24 h; summary of the method: as §1
[25] = Permeability coefficient in male albino Wistar rat assessed as ratio of brain AUC to plasma AUC at 0.018 mg/kg, iv measured upto 1440 mins by HPLC-MS analysis; format: ADME, organism-based; summary of the method: as §1
[26] = AUC (0 to 1440 mins) in male albino Wistar rat plasma at 0.018 mg/kg, iv measured upto 1440 mins by HPLC-MS analysis; format: ADME, organism-based; details: in vivo, 24 h; summary of the method: as §1

## CC(=O)Nc1ccc2nc(NC(=O)Nc3ccc(O)c(Cl)c3)sc2c1
[1]
  Tmax: 956 min
[2]
  Kp at 24 h: 0.011
[3]
  AUC: 5832 pmol·min
[4]
  AUC: 15749 pmol·min
[5]
  MRT: 24.5 min
[6]
  Vd: 147 L/kg
[7]
  Cmax: 0.389 nM
[8]
  Tmax: 5 min
[9]
  Cmax: 0.0126 nM
[10]
  AUC: 1431047 pmol·min
[11]
  inhibition: inactive
[12]
  inhibition: Active
[13]
  inhibition: Active
[14]
  half-life: 15.8 min
[15]
  AUC: 3299 pmol·min
[16]
  Kp at 24 h: 0.566
[17]
  Cmax: 0.206 nM

## O=C(Nc1ccc(O)c(Cl)c1)Nc1nc2ccc(C(=O)O)cc2s1
[18]
  Vd: 135 L/kg
[2]
  Kp at 24 h: 0.095
[4]
  AUC: 20135 pmol·min
[10]
  AUC: 212993 pmol·min
[19]
  half-life: 29.4 min
[20]
  Cmax: 1.54 nM
[21]
  MRT: 15.7 min
[22]
  Tmax: 5 min
[23]
  Tmax: 90 min
[24]
  AUC: 34 pmol·min
[25]
  Kp at 24 h: 0.002
[26]
  AUC: 18961 pmol·min
[17]
  Cmax: 0.154 nM
